How the values were obtained:
[1] = molecular target: D(2) dopamine receptor (Homo sapiens) (UniProt P14416); test: (§1) Negative allosteric modulation of recombinant human D2L receptor expressed in Flp-In CHO cells assessed as inhibition of dopamine-induced reduction in forskolin stimulated cAMP accumulation preincubated for 30 mins followed by forskolin stimulation and measured after 30 mins by BRET assay; assay type: functional, cell-based
[2] = molecular target: D(2) dopamine receptor (Homo sapiens) (UniProt P14416); test: as §1, with “accumulation by measuring co-operativity factor” for “accumulation”; assay type: functional, cell-based
Homo sapiens = species: Homo sapiens; test: Selectivity ratio of Kb for recombinant D3 receptor (unknown origin) expressed in Flp-In CHO cell membranes to Kb for recombinant human D2L receptor expressed in Flp-In CHO cell membranes; assay type: cell-based
[3] = molecular target: D(2) dopamine receptor (Homo sapiens) (UniProt P14416); test: Allosteric modulation of recombinant human D2L receptor expressed in Flp-In CHO cell membranes assessed as dissociation of [3H]Raclopride in presence of haloperidol after 2 to 3 hrs by microbeta counting method (reference value: 0.014 +/- 0.001 /min); assay type: cell-based
Method in brief: (§2)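 Membranes from FlpIn CHO cells stably expressing hD2LR were incubated with 0.5 nM [3H]raclopride for 60 min in HEPES/NaCl/MgCl2/EGTA/EDTA buffer, pH 7.4, at 25 °C. Dissociation was then started by adding 10 µM haloperidol, with or without modulator. Bound radioactivity was collected by filtration and scintillation counting. Curves were fitted for koff, and t1/2 = 0.6931/koff.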

[4] = molecular target: D(2) dopamine receptor (Homo sapiens) (UniProt P14416); test: as §1, with “accumulation by measuring modulation of dopamine efficacy” for “accumulation”; assay type: functional, cell-based
[5] = molecular target: D(2) dopamine receptor (Homo sapiens) (UniProt P14416); test: Allosteric modulation of recombinant human D2L receptor expressed in Flp-In CHO cell membranes assessed as dissociation half life for [3H]Raclopride in presence of haloperidol after 2 to 3 hrs by microbeta counting method (reference value: 49.2 min); assay type: cell-based; method in brief: as §2
[6] = molecular target: D(3) dopamine receptor (Homo sapiens) (UniProt P35462); test: Displacement of [3H]Raclopride from recombinant D3 receptor (unknown origin) expressed in Flp-In CHO cell membranes after 2 to 3 hrs by microbeta counting method
Chain of D(3) dopamine receptor (Homo sapiens) (P35462 whole entry): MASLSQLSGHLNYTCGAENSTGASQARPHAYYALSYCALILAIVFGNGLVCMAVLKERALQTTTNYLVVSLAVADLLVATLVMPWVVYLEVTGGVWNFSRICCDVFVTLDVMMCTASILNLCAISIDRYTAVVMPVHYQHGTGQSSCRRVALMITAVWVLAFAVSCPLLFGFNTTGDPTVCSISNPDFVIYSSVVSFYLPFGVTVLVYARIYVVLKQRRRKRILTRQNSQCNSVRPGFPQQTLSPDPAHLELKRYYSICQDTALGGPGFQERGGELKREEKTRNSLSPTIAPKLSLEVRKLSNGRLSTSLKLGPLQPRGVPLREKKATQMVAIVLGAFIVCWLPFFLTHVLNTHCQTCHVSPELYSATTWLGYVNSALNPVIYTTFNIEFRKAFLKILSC
Method in brief: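 In FlpIn CHO membranes expressing hD3R, compound was tested for displacement of [3H]raclopride in equilibrium binding. Competition curves were fitted with an allosteric ternary complex model to give KB and the net cooperativity factor with [3H]raclopride. Data are at least three independent experiments in duplicate.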

[7] = molecular target: D(2) dopamine receptor (Homo sapiens) (UniProt P14416); test: Displacement of [3H]Raclopride from recombinant human D2L receptor expressed in Flp-In CHO cell membranes after 2 to 3 hrs by microbeta counting method
Method in brief: (§3)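 hD2LR FlpIn CHO membrane homogenate (15 µg protein) was co-incubated with 0.5 nM [3H]raclopride and test compound at 10^-3 to 10^-7 M (half-log dilutions from DMSO stock, in duplicate). Incubation was 2-3 h at 25 °C in HEPES buffer, pH 7.4. Nonspecific binding was defined with 10 µM haloperidol. Filtration was followed by scintillation counting. KB and cooperativity α were obtained from an allosteric ternary complex model.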

[8] = molecular target: D(2) dopamine receptor (Homo sapiens) (UniProt P14416); test: Displacement of [3H]Raclopride from recombinant human D2L receptor expressed in Flp-In CHO cell membranes assessed as co-operativity factor after 2 to 3 hrs by microbeta counting method; method in brief: as §3

Chain of D(2) dopamine receptor (Homo sapiens) (P14416 whole entry): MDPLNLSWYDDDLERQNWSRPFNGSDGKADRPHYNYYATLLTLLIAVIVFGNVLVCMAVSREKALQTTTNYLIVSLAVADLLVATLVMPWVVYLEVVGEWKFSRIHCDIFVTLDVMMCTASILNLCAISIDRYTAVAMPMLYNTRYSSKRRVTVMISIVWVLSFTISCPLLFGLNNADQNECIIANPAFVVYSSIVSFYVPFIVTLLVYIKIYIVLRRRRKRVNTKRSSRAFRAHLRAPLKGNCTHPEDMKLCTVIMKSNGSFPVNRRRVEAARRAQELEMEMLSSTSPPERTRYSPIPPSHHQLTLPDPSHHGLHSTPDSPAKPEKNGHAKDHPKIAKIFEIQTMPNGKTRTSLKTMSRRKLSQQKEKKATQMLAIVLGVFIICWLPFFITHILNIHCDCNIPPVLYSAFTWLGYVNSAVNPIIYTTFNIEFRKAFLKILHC

Which Kb [1] does the source give for `CCN(CC)c1nc(CN2CCOCC2)nc2sc3c(c12)CCCC3` here?
The Kb was 0.662 µM.

What about the pKb [1] of the same compound?
The pKb was 6.18.

What about the Activity [2] of the same compound?
Its Activity is 0.68.

What about the log(activity) [2] of the same compound?
Its log(activity) is -0.17.

What about the Selectivity ratio (Homo sapiens) of the same compound?
The Selectivity ratio was 23.

And the K [3]?
Its K is 0.038 min⁻¹.

And the Activity [4]?
The Activity was 0.08.

And the log(activity) [4]?
The log(activity) was -1.1.

And the T1/2 [5]?
The T1/2 was 18.2 min.

What about the pKb [6] of the same compound?
Its pKb is 3.85.

What about the Kb [7] of the same compound?
Its Kb is 6 µM.

What about the pKb [7] of the same compound?
Its pKb is 5.22.

What about the Activity [8] of the same compound?
The Activity was 0.23.

And the log(activity) [8]?
Its log(activity) is -0.64.

Source: ChEMBL document CHEMBL4308833, “A Thieno[2,3- d]pyrimidine Scaffold Is a Novel Negative Allosteric Modulator of the Dopamine D2 Receptor” (J Med Chem, 2018)
